{"source": "ChEMBL document CHEMBL4689842", "about": "“EUbOPEN Chemogenomics Library wave 1” (2021)", "key": {"[1]": {"system": "HEK-293T", "assay": "Multiplex assay against HEK293T;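 for Population Tubulin-Different-Phenotype (%): share of the cells with healthy nuclei that show this phenotype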", "assay_type": "toxicity, cell-based", "conditions": "human", "in_short": "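Compound was added to live cells that had been stained at seeding with Hoechst33342, BioTracker Green Microtubule Cytoskeleton Dye, MitoTracker Red and Annexin V Alexa Fluor 680, and imaging followed on a CQ1 microscope at 37°C and 5% CO2. CellPathfinder machine-learning gating divided cells into Hoechst high-intensity objects or normal cells, normal cells into healthy, pyknosed or fragmented nuclei, and pyknosed cells into mitotic or apoptotic. Tubulin, mitochondrial-mass and membrane-permeability phenotypes are per cents of healthy-nucleus cells.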"}, "[2]": {"system": "Fibroblast", "assay": "Incucyte cell viability with human fibroblast; note: filed as whole numbers so only -1 and 0 and 1 occur", "assay_type": "toxicity, cell-based", "conditions": "10 µM, compound concentration 10 uM"}, "[3]": {"conditions": "12 h, 1 µM, compound concentration 1 uM, replicate 1"}, "[4]": {"conditions": "12 h, 1 µM, compound concentration 1 uM, replicate 2"}, "[5]": {"conditions": "12 h, 10 µM, compound concentration 10 uM, replicate 1"}, "[6]": {"conditions": "12 h, 10 µM, compound concentration 10 uM, replicate 2"}, "[7]": {"conditions": "24 h, 1 µM, compound concentration 1 uM, replicate 1"}, "[8]": {"conditions": "24 h, 1 µM, compound concentration 1 uM, replicate 2"}, "[9]": {"conditions": "24 h, 10 µM, compound concentration 10 uM, replicate 1"}, "[10]": {"conditions": "24 h, 10 µM, compound concentration 10 uM, replicate 2"}}}
{"molecule": "Cc1cn(-c2cc(NC(=O)c3ccc4c(c3)CN(c3cncnc3)C[C@@H]4C)cc(C(F)(F)F)c2)cn1", "values": [{"measurement": "Population Apoptotic (%)", "setting": "[1]; [3]", "value": 15, "unit": "%"}, {"measurement": "Population Fragmented Nuclei (%)", "setting": "[1]; [3]", "value": 25, "unit": "%"}, {"measurement": "Population Healthy Nuclei (%)", "setting": "[1]; [3]", "value": 52, "unit": "%"}, {"measurement": "Population Hoechst High Intensity Objects (%)", "setting": "[1]; [3]", "value": 20, "unit": "%"}, {"measurement": "Population Membrane Permeable-Phenotype (%)", "setting": "[1]; [3]", "value": 5, "unit": "%"}, {"measurement": "Population Mitochondria Different-Phenotype (%)", "setting": "[1]; [3]", "value": 6, "unit": "%"}, {"measurement": "Population Mitotic Cells (%)", "setting": "[1]; [3]", "value": 84, "unit": "%"}, {"measurement": "Population Normal (%)", "setting": "[1]; [3]", "value": 79, "unit": "%"}, {"measurement": "Population Pyknosed Nuclei (%)", "setting": "[1]; [3]", "value": 22, "unit": "%"}, {"measurement": "Population Tubulin-Different-Phenotype (%)", "setting": "[1]; [3]", "value": 4, "unit": "%"}, {"measurement": "Total Cell Count", "setting": "[1]; [3]", "value": 536}, {"measurement": "Population Apoptotic (%)", "setting": "[1]; [4]", "value": 8, "unit": "%"}, {"measurement": "Population Fragmented Nuclei (%)", "setting": "[1]; [4]", "value": 6, "unit": "%"}, {"measurement": "Population Healthy Nuclei (%)", "setting": "[1]; [4]", "value": 87, "unit": "%"}, {"measurement": "Population Hoechst High Intensity Objects (%)", "setting": "[1]; [4]", "value": 3, "unit": "%"}, {"measurement": "Population Membrane Permeable-Phenotype (%)", "setting": "[1]; [4]", "value": 2, "unit": "%"}, {"measurement": "Population Mitochondria Different-Phenotype (%)", "setting": "[1]; [4]", "value": 8, "unit": "%"}, {"measurement": "Population Mitotic Cells (%)", "setting": "[1]; [4]", "value": 91, "unit": "%"}, {"measurement": "Population Normal (%)", "setting": "[1]; [4]", "value": 96, "unit": "%"}, {"measurement": "Population Pyknosed Nuclei (%)", "setting": "[1]; [4]", "value": 5, "unit": "%"}, {"measurement": "Total Cell Count", "setting": "[1]; [4]", "value": 1397}, {"measurement": "Population Apoptotic (%)", "setting": "[1]; [5]", "value": 17, "unit": "%"}, {"measurement": "Population Fragmented Nuclei (%)", "setting": "[1]; [5]", "value": 17, "unit": "%"}, {"measurement": "Population Healthy Nuclei (%)", "setting": "[1]; [5]", "value": 62, "unit": "%"}, {"measurement": "Population Hoechst High Intensity Objects (%)", "setting": "[1]; [5]", "value": 13, "unit": "%"}, {"measurement": "Population Membrane Permeable-Phenotype (%)", "setting": "[1]; [5]", "value": 12, "unit": "%"}, {"measurement": "Population Mitochondria Different-Phenotype (%)", "setting": "[1]; [5]", "value": 6, "unit": "%"}, {"measurement": "Population Mitotic Cells (%)", "setting": "[1]; [5]", "value": 82, "unit": "%"}, {"measurement": "Population Normal (%)", "setting": "[1]; [5]", "value": 86, "unit": "%"}, {"measurement": "Population Pyknosed Nuclei (%)", "setting": "[1]; [5]", "value": 20, "unit": "%"}, {"measurement": "Population Tubulin-Different-Phenotype (%)", "setting": "[1]; [5]", "value": 37, "unit": "%"}, {"measurement": "Total Cell Count", "setting": "[1]; [5]", "value": 653}, {"measurement": "Population Apoptotic (%)", "setting": "[1]; [6]", "value": 16, "unit": "%"}, {"measurement": "Population Fragmented Nuclei (%)", "setting": "[1]; [6]", "value": 5, "unit": "%"}, {"measurement": "Population Healthy Nuclei (%)", "setting": "[1]; [6]", "value": 88, "unit": "%"}, {"measurement": "Population Hoechst High Intensity Objects (%)", "setting": "[1]; [6]", "value": 4, "unit": "%"}, {"measurement": "Population Membrane Permeable-Phenotype (%)", "setting": "[1]; [6]", "value": 5, "unit": "%"}, {"measurement": "Population Mitochondria Different-Phenotype (%)", "setting": "[1]; [6]", "value": 24, "unit": "%"}, {"measurement": "Population Mitotic Cells (%)", "setting": "[1]; [6]", "value": 83, "unit": "%"}, {"measurement": "Population Normal (%)", "setting": "[1]; [6]", "value": 95, "unit": "%"}, {"measurement": "Population Pyknosed Nuclei (%)", "setting": "[1]; [6]", "value": 5, "unit": "%"}, {"measurement": "Population Tubulin-Different-Phenotype (%)", "setting": "[1]; [6]", "value": 40, "unit": "%"}, {"measurement": "Total Cell Count", "setting": "[1]; [6]", "value": 1483}, {"measurement": "Population Apoptotic (%)", "setting": "[1]; [7]", "value": 23, "unit": "%"}, {"measurement": "Population Fragmented Nuclei (%)", "setting": "[1]; [7]", "value": 16, "unit": "%"}, {"measurement": "Population Healthy Nuclei (%)", "setting": "[1]; [7]", "value": 72, "unit": "%"}, {"measurement": "Population Hoechst High Intensity Objects (%)", "setting": "[1]; [7]", "value": 15, "unit": "%"}, {"measurement": "Population Membrane Permeable-Phenotype (%)", "setting": "[1]; [7]", "value": 9, "unit": "%"}, {"measurement": "Population Mitochondria Different-Phenotype (%)", "setting": "[1]; [7]", "value": 3, "unit": "%"}, {"measurement": "Population Mitotic Cells (%)", "setting": "[1]; [7]", "value": 76, "unit": "%"}, {"measurement": "Population Normal (%)", "setting": "[1]; [7]", "value": 84, "unit": "%"}, {"measurement": "Population Pyknosed Nuclei (%)", "setting": "[1]; [7]", "value": 11, "unit": "%"}, {"measurement": "Population Tubulin-Different-Phenotype (%)", "setting": "[1]; [7]", "value": 3, "unit": "%"}, {"measurement": "Total Cell Count", "setting": "[1]; [7]", "value": 545}, {"measurement": "Population Apoptotic (%)", "setting": "[1]; [8]", "value": 6, "unit": "%"}, {"measurement": "Population Fragmented Nuclei (%)", "setting": "[1]; [8]", "value": 15, "unit": "%"}, {"measurement": "Population Healthy Nuclei (%)", "setting": "[1]; [8]", "value": 81, "unit": "%"}, {"measurement": "Population Hoechst High Intensity Objects (%)", "setting": "[1]; [8]", "value": 2, "unit": "%"}, {"measurement": "Population Membrane Permeable-Phenotype (%)", "setting": "[1]; [8]", "value": 5, "unit": "%"}, {"measurement": "Population Mitochondria Different-Phenotype (%)", "setting": "[1]; [8]", "value": 2, "unit": "%"}, {"measurement": "Population Mitotic Cells (%)", "setting": "[1]; [8]", "value": 93, "unit": "%"}, {"measurement": "Population Normal (%)", "setting": "[1]; [8]", "value": 97, "unit": "%"}, {"measurement": "Population Pyknosed Nuclei (%)", "setting": "[1]; [8]", "value": 2, "unit": "%"}, {"measurement": "Population Tubulin-Different-Phenotype (%)", "setting": "[1]; [8]", "value": 5, "unit": "%"}, {"measurement": "Total Cell Count", "setting": "[1]; [8]", "value": 2221}, {"measurement": "Population Apoptotic (%)", "setting": "[1]; [9]", "value": 15, "unit": "%"}, {"measurement": "Population Fragmented Nuclei (%)", "setting": "[1]; [9]", "value": 16, "unit": "%"}, {"measurement": "Population Healthy Nuclei (%)", "setting": "[1]; [9]", "value": 73, "unit": "%"}, {"measurement": "Population Hoechst High Intensity Objects (%)", "setting": "[1]; [9]", "value": 12, "unit": "%"}, {"measurement": "Population Membrane Permeable-Phenotype (%)", "setting": "[1]; [9]", "value": 29, "unit": "%"}, {"measurement": "Population Mitochondria Different-Phenotype (%)", "setting": "[1]; [9]", "value": 6, "unit": "%"}, {"measurement": "Population Mitotic Cells (%)", "setting": "[1]; [9]", "value": 84, "unit": "%"}, {"measurement": "Population Normal (%)", "setting": "[1]; [9]", "value": 87, "unit": "%"}, {"measurement": "Population Pyknosed Nuclei (%)", "setting": "[1]; [9]", "value": 10, "unit": "%"}, {"measurement": "Population Tubulin-Different-Phenotype (%)", "setting": "[1]; [9]", "value": 54, "unit": "%"}, {"measurement": "Total Cell Count", "setting": "[1]; [9]", "value": 740}, {"measurement": "Population Apoptotic (%)", "setting": "[1]; [10]", "value": 8, "unit": "%"}, {"measurement": "Population Fragmented Nuclei (%)", "setting": "[1]; [10]", "value": 12, "unit": "%"}, {"measurement": "Population Healthy Nuclei (%)", "setting": "[1]; [10]", "value": 84, "unit": "%"}, {"measurement": "Population Hoechst High Intensity Objects (%)", "setting": "[1]; [10]", "value": 3, "unit": "%"}, {"measurement": "Population Membrane Permeable-Phenotype (%)", "setting": "[1]; [10]", "value": 14, "unit": "%"}, {"measurement": "Population Mitochondria Different-Phenotype (%)", "setting": "[1]; [10]", "value": 7, "unit": "%"}, {"measurement": "Population Mitotic Cells (%)", "setting": "[1]; [10]", "value": 91, "unit": "%"}, {"measurement": "Population Normal (%)", "setting": "[1]; [10]", "value": 96, "unit": "%"}, {"measurement": "Population Pyknosed Nuclei (%)", "setting": "[1]; [10]", "value": 3, "unit": "%"}, {"measurement": "Population Tubulin-Different-Phenotype (%)", "setting": "[1]; [10]", "value": 55, "unit": "%"}, {"measurement": "Total Cell Count", "setting": "[1]; [10]", "value": 2031}, {"measurement": "Growth Rate", "setting": "[2]; 0 h, replicate number 2, timepoint 0 hours", "value": 0}, {"measurement": "Growth Rate", "setting": "[2]; 6 h, replicate number 1, timepoint 6 hours", "value": 0}, {"measurement": "Growth Rate", "setting": "[2]; 12 h, replicate number 1, timepoint 12 hours", "value": 0}, {"measurement": "Growth Rate", "setting": "[2]; 12 h, replicate number 2, timepoint 12 hours", "value": 1}, {"measurement": "Growth Rate", "setting": "[2]; 18 h, replicate number 1, timepoint 18 hours", "value": 0}, {"measurement": "Growth Rate", "setting": "[2]; 24 h, replicate number 1, timepoint 24 hours", "value": 0}]}
